In the RNAGym collection of RNA variant scans (doi:10.1002/anie.201605470):

B1: Osa-1-4 twister ribozyme (parent)
chain: CCGCCUAACACUGCCAAUGCCGGUCCCAAGCCCGGAUAAAAGUGGAGGGGGCGG

Variants of: B1
Experiment: self-cleavage, relative activity (ratio to wild type); higher = more cleavage; co-transcriptional
How it was run: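 A DNA template for a 54-nucleotide Oryza sativa twister ribozyme was synthesised with 97 % wild-type base and 1 % of each other base at the 48 positions downstream of the cleavage site. It was transcribed in vitro for 2 h at 37 °C, allowing co-transcriptional self-cleavage, then reverse-transcribed with a template-switching oligonucleotide, PCR-amplified and deep-sequenced. Cleavage status was scored from reads with or without upstream sequence. Relative activity is fraction cleaved normalised to wild type.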

In order of rising self-cleavage:
1. CCGCCUAACACUGCCAAUGCCGGGCCCAAGCCCGGAUAAAAGUGGAAGGGGCGG [G47A U24G]  0.02
2. CCGCCUAACACUGCCAAUGCCGGUCCCAAGCCCGGAUAAAAGUGGACGUGGCGG [G47C G49U]  0.03
3. CCGCCUAACACUGCCAAUGCCGGUCCCAAGCCCGGAUAAAAGUGGACUGGGCGG [G47C G48U]  0.03
4. CCGCCUAACACUGCCAAUGCCGGUCCCAAGCCCGGAUAAAAGUGGAAGUGGCGG [G47A G49U]  0.04
5. CCGCCUAACACUGCCAAUGCCGGUCCCAAGCCCGGAUAAAAGUGGAAGCGGCGG [G47A G49C]  0.04
6. CCGCCUAACACUGCCAAUGCCGGUCCCAAGCCCGGAUAAAAGUGGACAGGGCGG [G47C G48A]  0.04
7. CCGCCUAACACUGCCAAUGCCGGACCCAAGCCCGGAUAAAAGUGGAAGGGGCGG [G47A U24A]  0.04
8. CCGCCUAACACUGCCAAUGCCGGCCCCAAGCCCGGAUAAAAGUGGAAGGGGCGG [G47A U24C]  0.04
9. CCGCCUAACACUGCCAAUGCCGGUCCCAAGCCCGGAUAAAAGUGGAAUGGGCGG [G47A G48U]  0.04
10. CCGCCUAACACUGCCAAUGCCGGUCCCAAGCCCGGAUAAAAGUGGAACGGGCGG [G47A G48C]  0.04
11. CCGCCUAACACUGCCAAUGCCGGUCCCAAGCCCGGAUAAAAGUGGACGGGCCGG [G47C G51C]  0.05
12. CCGCCUAACACUGCCAAUGCCGGUCCCAAGCCCGGAUAAAAGUGGACGGGUCGG [G47C G51U]  0.05
13. CCGCCUAACACUGCCAAUGCCGGUCCCAAGCCCGGAUAAAAGUGGAAGGGCCGG [G47A G51C]  0.05
14. CCGCCUAACACUGCCAAUGCCGGUCCCAAGCCCGGAUAAAAGUGGACGAGGCGG [G47C G49A]  0.05
15. CCGCCUAACACUGCCAAUGCCGGUCCCAAGCCCGGAUAAAAGUGGAAGAGGCGG [G47A G49A]  0.05
16. CCGCCUAACACUGCCAAUGCCGGUCCCAAGCCCGGAUAAAAGUGGACCGGGCGG [G47C G48C]  0.05
17. CCGCCUAACACUGCCAAUGCCGGUCCCAAGCCCGGAUAAAAGUGGAAGGGGCCG [G47A G53C]  0.06
18. CCGCCUAACACUGCCAAUGCCGGUCCCAAGCCCGGAUAAAAGUGGACGCGGCGG [G47C G49C]  0.06
19. CCGCCUAACACGGCCAAUGCCGGUCCCAAGCCCGGAUAAAAGUGGAAGGGGCGG [G47A U12G]  0.06
20. CCGCCUAACACUGCCAAUGCCGGUCCCAAGCCCGGAUAAAAGUGGACGGGGCCG [G47C G53C]  0.06
21. CCGCCUAACACUGCCAAUGCCGGUCCCAAGCCCGGAUAAAAGUGGACGGUGCGG [G47C G50U]  0.07
22. CCGCCUAACACCGCCAAUGCCGGUCCCAAGCCCGGAUAAAAGUGGAAGGGGCGG [G47A U12C]  0.07
23. CCGCCUAACACUGCCAAUGCCGGUCCCAAGCCCGGAUAAAAGUGGAAGGCGCGG [G47A G50C]  0.07
24. CCGCCUAACACUGCCAAUGCCGGUCCCAAGCCCGGAUAAAAGUGGACGGCGCGG [G47C G50C]  0.08
25. CCGCCUAACACUGCCAAUGCCGGUCCCAAGCCCGGAUAAAAGUGGAAGGGGCUG [G47A G53U]  0.08
26. CCGCCUAACACAGCCAAUGCCGGUCCCAAGCCCGGAUAAAAGUGGAAGGGGCGG [G47A U12A]  0.08
27. CCGCCUAACACUGCCAAUGCCGGUCCCAAGCCCGGAUAAAAGUGGAAAGGGCGG [G47A G48A]  0.08
28. CCGCCUAACACUGCCAAUGCCGGUCCCAAGCCCGGAUAAAAGUGGACGGGGCUG [G47C G53U]  0.08
29. CCGCCUAACACUGCCAAUGCCGGUCCCAAGCCCGGAUAAAAGUGGACGGGACGG [G47C G51A]  0.09
30. CCGCCUAACACUGCCAAUGCCGGUCCCAAGCCCGGAUAAAAGCGGAAGGGGCGG [G47A U43C]  0.09
31. CCGCCUAACACUGCCAAUGCCGGUCCCAAGCCCGGAUAAAAGUGGAAGGGUCGG [G47A G51U]  0.09
32. CCGCCUAACACUGCCAAUGCCGGUCCCAAGCCCGGAUAAAAGUGGAAGGUGCGG [G47A G50U]  0.09
33. CCGCCUAACACUGCCAAUGCCGGUCCCAAGCCCGGAUAAAAGGGGAAGGGGCGG [G47A U43G]  0.1
34. CCGCCUAACACUGCCAAUGCCGGUCCCAAGCCCGGAUAAAAGUGGACGGGGCAG [G47C G53A]  0.1
35. CCGCCUAACACUGCCAAUGCCGGUCCCAAGCCCGGAUAAAAGAGGAAGGGGCGG [G47A U43A]  0.11
36. CCGCCUAACACUGCCAAUGCCGGUCCCAAGCCCGGAUAAAAGUGGAAGGGACGG [G47A G51A]  0.12
37. CCGCCUAACACUGCCAAUGCCGGUCCCAAGCCCGGAUAAAAGUGGACGGAGCGG [G47C G50A]  0.13
38. CCGCCUAACACUGCCAAUGCCGGUCCCAAGCCCGGAUAAAAGUGGAAGGGGCAG [G47A G53A]  0.13
39. CCGCCUAACACUGCCAAUGCCGGUCCCAAGCCCGGAUAAAAGUGGAAGGGGCGC [G47A G54C]  0.15
40. CCGCCUAACACUGCCAAUGCCGGUCCCAAGCCCGGAUAAAAGUGGACGGGGCGG [G47C]  0.17
41. CCGCCUAACACUGCCAAUGCCGGUCCCAAGCCCGGAUAAAAGUGGAAGGGGCGA [G47A G54A]  0.18
42. CCGCCUAACACUGCCAACGCCGGUCCCAAGCCCGGAUAAAAGUGGAAGGGGCGG [G47A U18C]  0.22
43. CCGCCUAACACUGCCAAUGCCGGUCCCAAGCCCGGAAAAAAGUGGAAGGGGCGG [G47A U37A]  0.28
44. CCGCCUAACACUGCCAAAGCCGGUCCCAAGCCCGGAUAAAAGUGGAAGGGGCGG [G47A U18A]  0.33
45. CCGCCUAACACUGCCAAUGCCGGUCCCAAGCCCGGAUAAAAGUGGAAGGGGCGU [G47A G54U]  0.34
46. CCGCCUAACACUGCCAAUGCCGGUCCCAAGCCCGGAUAAAAGUGGAAGGAGCGG [G47A G50A]  0.36
47. CCGCCUAACACUGCCAAUGCCGGUCCCAAGCCCGGACAAAAGUGGAAGGGGCGG [G47A U37C]  0.44
48. CCGCCUAACACUGCCAAGGCCGGUCCCAAGCCCGGAUAAAAGUGGAAGGGGCGG [G47A U18G]  0.56
49. CCGCCUAACACUGCCAAUGCCGGUCCCAAGCCCGGAGAAAAGUGGAAGGGGCGG [G47A U37G]  0.62
